Laboratory results taken from ChEMBL document CHEMBL4257467, “Synthesis and pharmaceutical characterization of site specific mycophenolic acid-modified Xenopus glucagon-like peptide-1 analogs” (Medchemcomm, 2018).
The source made the active and inactive calls. *1 amine or outer side, *2 acyl side, *3 side chain or, on linkers, in order; H or OH if unused. Where a SMILES comes first, the peptide text is derived from it. Side-chain parts run from the residue outwards. The star is where a group is joined. Mycophenolyl = COc1c(C)c2c(c(O)c1C/C=C(\C)CCC(=O)*)C(=O)OC2; γGlu = O=C(O)[C@H](CCC(=O)[*:2])N[*:1]; 12Ado = NCCCCCCCCCCCC(=O)O; Ahx = NCCCCCC(=O)O

Columns and labels:
[1] = biological target: Glucagon-like peptide 1 receptor (Homo sapiens, UniProt P43220); test: Agonist activity at human GLP1 receptor expressed in HEK293 cells assessed as increase in cAMP level after 30 mins by HTRF method; type: functional, cell-based
How it was run: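 HEK293 cells stably expressing human GLP-1 receptor, thawed, suspended in DMEM with 20 mM HEPES, 2 mM L-Glu, 0.5% FBS, 1% pen-strep. Compounds dissolved in DMSO, diluted in assay buffer to 1 × 10−13–1 × 10−6 M final, 30 min at 37 °C in 5% CO2. cAMP read by HTRF. EC50 as means ± SD of three individual experiments, n = 3.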

[2] = test system: Mus musculus; test: Antidiabetic activity in Kunming mouse assessed as reduction in blood glucose AUC at 25 nmol/kg, ip pretreated for 30 mins followed by glucose-challenge and measured after 15 to 120 mins by IPGTT; type: functional, organism-based
How it was run: (§1)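 Male Kunming mice (20–25 g, n = 6) fasted overnight. Peptide or saline 25 nmol kg−1 ip at −30 min, ip glucose 2 g kg−1 at 0 min. Tail-vein blood glucose by glucometer at −30, 0, 15, 30, 60 and 120 min. Glucose AUC0–120min calculated; means ± SD.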

[3] = biological target: Albumin (Homo sapiens, UniProt P02768); test: Binding affinity to human serum albumin after 60 mins by ultrafiltration-based HPLC analysis; type: ADME; settings: for fraction unbound at 1 h: human serum albumin, read-out: PB (converted)
How it was run: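 Peptide in PBS pH 7.4 (100 μg ml−1) mixed with HSA (10 mg ml−1 in PBS), incubated 60 min at 37 °C. Ultrafiltration through 30 kDa cutoff filter, 30 min at 3500 rpm. Free compound in filtrate by HPLC. Membrane adsorption checked (<4%). Repeated three times.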

[4] = test system: Mus musculus; test: Antidiabetic activity in Kunming mouse assessed as reduction in blood glucose level at 25 nmol/kg, ip pretreated for 30 mins followed by glucose-challenge and measured after 15 to 120 mins by IPGTT; type: functional, organism-based; how it was run: as §1
[5] = Half life in Sprague-Dawley rat plasma at 0.5 mL by LC-MS/MS analysis; type: ADME, cell-free; settings: for half-life: Sprague-Dawley
How it was run: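 Plasma from male Sprague-Dawley rats (200–250 g). Peptide in PBS pH 7.4 added to initial 1000 ng ml−1 and incubated at 37 °C for 48 h. Samples at 2, 4, 8, 12, 24, 36, 48 h precipitated with acetonitrile containing 2% formic acid, centrifuged, analysed by LC-MS/MS in MRM mode. Degradation curves in triplicate.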

Glucagon-like peptide 1 receptor, sequence (P43220 whole entry): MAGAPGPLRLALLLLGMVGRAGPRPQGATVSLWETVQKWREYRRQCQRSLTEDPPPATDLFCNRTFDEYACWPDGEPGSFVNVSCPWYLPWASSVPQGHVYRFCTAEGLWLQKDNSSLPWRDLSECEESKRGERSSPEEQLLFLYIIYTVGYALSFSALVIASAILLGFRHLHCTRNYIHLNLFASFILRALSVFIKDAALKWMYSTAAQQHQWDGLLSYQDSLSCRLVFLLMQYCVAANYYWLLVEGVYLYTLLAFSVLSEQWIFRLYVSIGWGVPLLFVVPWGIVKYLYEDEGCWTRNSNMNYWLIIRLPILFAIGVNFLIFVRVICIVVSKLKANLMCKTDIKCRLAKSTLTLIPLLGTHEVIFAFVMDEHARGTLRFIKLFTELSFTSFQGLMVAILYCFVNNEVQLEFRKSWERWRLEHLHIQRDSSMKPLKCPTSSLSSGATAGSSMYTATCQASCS
Albumin, sequence (P02768 whole entry): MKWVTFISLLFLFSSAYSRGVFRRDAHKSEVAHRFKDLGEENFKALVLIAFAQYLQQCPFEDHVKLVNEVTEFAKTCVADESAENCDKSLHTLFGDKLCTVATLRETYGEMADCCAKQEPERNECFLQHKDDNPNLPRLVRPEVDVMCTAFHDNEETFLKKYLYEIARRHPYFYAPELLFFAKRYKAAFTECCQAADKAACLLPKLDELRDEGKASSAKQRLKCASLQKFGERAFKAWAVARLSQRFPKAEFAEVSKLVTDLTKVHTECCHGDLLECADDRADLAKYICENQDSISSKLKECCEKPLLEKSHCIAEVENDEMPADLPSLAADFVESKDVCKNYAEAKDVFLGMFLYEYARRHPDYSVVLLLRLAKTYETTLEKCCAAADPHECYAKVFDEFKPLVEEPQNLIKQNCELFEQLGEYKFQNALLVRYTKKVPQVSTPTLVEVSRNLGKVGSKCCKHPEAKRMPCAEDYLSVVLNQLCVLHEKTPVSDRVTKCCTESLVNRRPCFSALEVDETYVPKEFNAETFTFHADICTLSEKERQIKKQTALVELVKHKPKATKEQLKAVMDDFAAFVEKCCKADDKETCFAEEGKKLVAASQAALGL

Compound: H-HGEGTYTNDVTEYLEEEAAK([γGlu-Ahx-Mycophenolyl])EFIEWLIKGKPSSGAPPSKKKKKK-OH
- EC50 [1]: 2.8 nM
- Activity [2]: Active
- fraction unbound at 1 h [3]: 0.361
- Activity [4]: Active
- half-life [5]: 22.1 h

Compound: H-HGEGTYTNDVTEYLEEEAAKEFIEWLIKGK-OH
- EC50 [1]: 5.4 nM

Compound: CC[C@H](C)[C@H](NC(=O)[C@H](CC(C)C)NC(=O)[C@H](Cc1c[nH]c2ccccc12)NC(=O)[C@H](CCC(=O)O)NC(=O)[C@@H](NC(=O)[C@H](Cc1ccccc1)NC(=O)[C@H](CCC(=O)O)NC(=O)[C@H](CCCCNC(=O)CC[C@H](NC(=O)CCCCCCCCCCCNC(=O)CC/C(C)=C/Cc1c(O)c2c(c(C)c1OC)COC2=O)C(=O)O)NC(=O)[C@H](C)NC(=O)[C@H](C)NC(=O)[C@H](CCC(=O)O)NC(=O)[C@H](CCC(=O)O)NC(=O)[C@H](CCC(=O)O)NC(=O)[C@H](CC(C)C)NC(=O)[C@H](Cc1ccc(O)cc1)NC(=O)[C@H](CCC(=O)O)NC(=O)[C@@H](NC(=O)[C@@H](NC(=O)[C@H](CC(=O)O)NC(=O)[C@H](CC(N)=O)NC(=O)[C@@H](NC(=O)[C@H](Cc1ccc(O)cc1)NC(=O)[C@@H](NC(=O)CNC(=O)[C@H](CCC(=O)O)NC(=O)CNC(=O)[C@@H](N)Cc1cnc[nH]1)[C@@H](C)O)[C@@H](C)O)C(C)C)[C@@H](C)O)[C@@H](C)CC)C(=O)N[C@@H](CCCCN)C(=O)NCC(=O)N[C@@H](CCCCN)C(=O)O (H-HGEGTYTNDVTEYLEEEAAK([γGlu-12Ado-Mycophenolyl])EFIEWLIKGK-OH)
- EC50 [1]: 7.3 nM

Compound: CC[C@H](C)[C@H](NC(=O)[C@H](CC(C)C)NC(=O)[C@H](Cc1c[nH]c2ccccc12)NC(=O)[C@H](CCC(=O)O)NC(=O)[C@@H](NC(=O)[C@H](Cc1ccccc1)NC(=O)[C@H](CCC(=O)O)NC(=O)[C@H](CCCCN)NC(=O)[C@H](C)NC(=O)[C@H](C)NC(=O)[C@H](CCC(=O)O)NC(=O)[C@H](CCC(=O)O)NC(=O)[C@H](CCC(=O)O)NC(=O)[C@H](CC(C)C)NC(=O)[C@H](Cc1ccc(O)cc1)NC(=O)[C@H](CCC(=O)O)NC(=O)[C@@H](NC(=O)[C@@H](NC(=O)[C@H](CC(=O)O)NC(=O)[C@H](CC(N)=O)NC(=O)[C@@H](NC(=O)[C@H](Cc1ccc(O)cc1)NC(=O)[C@@H](NC(=O)CNC(=O)[C@H](CCC(=O)O)NC(=O)CNC(=O)[C@@H](N)Cc1cnc[nH]1)[C@@H](C)O)[C@@H](C)O)C(C)C)[C@@H](C)O)[C@@H](C)CC)C(=O)N[C@@H](CCCCNC(=O)CC[C@H](NC(=O)CCCCCCCCCCCNC(=O)CC/C(C)=C/Cc1c(O)c2c(c(C)c1OC)COC2=O)C(=O)O)C(=O)NCC(=O)N[C@@H](CCCCN)C(=O)O (H-HGEGTYTNDVTEYLEEEAAKEFIEWLIK([γGlu-12Ado-Mycophenolyl])GK-OH)
- EC50 [1]: 16.3 nM

Compound: CC[C@H](C)[C@H](NC(=O)[C@H](CC(C)C)NC(=O)[C@H](Cc1c[nH]c2ccccc12)NC(=O)[C@H](CCC(=O)O)NC(=O)[C@@H](NC(=O)[C@H](Cc1ccccc1)NC(=O)[C@H](CCC(=O)O)NC(=O)[C@H](CCCCNC(=O)CC[C@H](NC(=O)CCCCCNC(=O)CC/C(C)=C/Cc1c(O)c2c(c(C)c1OC)COC2=O)C(=O)O)NC(=O)[C@H](C)NC(=O)[C@H](C)NC(=O)[C@H](CCC(=O)O)NC(=O)[C@H](CCC(=O)O)NC(=O)[C@H](CCC(=O)O)NC(=O)[C@H](CC(C)C)NC(=O)[C@H](Cc1ccc(O)cc1)NC(=O)[C@H](CCC(=O)O)NC(=O)[C@@H](NC(=O)[C@@H](NC(=O)[C@H](CC(=O)O)NC(=O)[C@H](CC(N)=O)NC(=O)[C@@H](NC(=O)[C@H](Cc1ccc(O)cc1)NC(=O)[C@@H](NC(=O)CNC(=O)[C@H](CCC(=O)O)NC(=O)CNC(=O)[C@@H](N)Cc1cnc[nH]1)[C@@H](C)O)[C@@H](C)O)C(C)C)[C@@H](C)O)[C@@H](C)CC)C(=O)N[C@@H](CCCCN)C(=O)NCC(=O)N[C@@H](CCCCN)C(=O)O (H-HGEGTYTNDVTEYLEEEAAK([γGlu-Ahx-Mycophenolyl])EFIEWLIKGK-OH)
- EC50 [1]: 6.9 nM

Compound: SEMAGLUTIDE
- PB ([3]; isolated protein, 1 h): 97.8%
- t1/2 [5]: > 48 h

Compound: CC[C@H](C)[C@H](NC(=O)[C@H](CC(C)C)NC(=O)[C@H](Cc1c[nH]c2ccccc12)NC(=O)[C@H](CCC(=O)O)NC(=O)[C@@H](NC(=O)[C@H](Cc1ccccc1)NC(=O)[C@H](CCC(=O)O)NC(=O)[C@H](CCCCN)NC(=O)[C@H](C)NC(=O)[C@H](C)NC(=O)[C@H](CCC(=O)O)NC(=O)[C@H](CCC(=O)O)NC(=O)[C@H](CCC(=O)O)NC(=O)[C@H](CC(C)C)NC(=O)[C@H](Cc1ccc(O)cc1)NC(=O)[C@H](CCC(=O)O)NC(=O)[C@@H](NC(=O)[C@@H](NC(=O)[C@H](CC(=O)O)NC(=O)[C@H](CC(N)=O)NC(=O)[C@@H](NC(=O)[C@H](Cc1ccc(O)cc1)NC(=O)[C@@H](NC(=O)CNC(=O)[C@H](CCC(=O)O)NC(=O)CNC(=O)[C@@H](N)Cc1cnc[nH]1)[C@@H](C)O)[C@@H](C)O)C(C)C)[C@@H](C)O)[C@@H](C)CC)C(=O)N[C@@H](CCCCN)C(=O)NCC(=O)N[C@@H](CCCCNC(=O)CC[C@H](NC(=O)CCCCCCCCCCCNC(=O)CC/C(C)=C/Cc1c(O)c2c(c(C)c1OC)COC2=O)C(=O)O)C(=O)O (H-HGEGTYTNDVTEYLEEEAAKEFIEWLIKGK([γGlu-12Ado-Mycophenolyl])-OH)
- EC50 [1]: 23.5 nM

Compound: CC[C@H](C)[C@H](NC(=O)[C@H](CC(C)C)NC(=O)[C@H](Cc1c[nH]c2ccccc12)NC(=O)[C@H](CCC(=O)O)NC(=O)[C@@H](NC(=O)[C@H](Cc1ccccc1)NC(=O)[C@H](CCC(=O)O)NC(=O)[C@H](CCCCN)NC(=O)[C@H](C)NC(=O)[C@H](C)NC(=O)[C@H](CCC(=O)O)NC(=O)[C@H](CCC(=O)O)NC(=O)[C@H](CCC(=O)O)NC(=O)[C@H](CC(C)C)NC(=O)[C@H](Cc1ccc(O)cc1)NC(=O)[C@H](CCC(=O)O)NC(=O)[C@@H](NC(=O)[C@@H](NC(=O)[C@H](CC(=O)O)NC(=O)[C@H](CC(N)=O)NC(=O)[C@@H](NC(=O)[C@H](Cc1ccc(O)cc1)NC(=O)[C@@H](NC(=O)CNC(=O)[C@H](CCC(=O)O)NC(=O)CNC(=O)[C@@H](N)Cc1cnc[nH]1)[C@@H](C)O)[C@@H](C)O)C(C)C)[C@@H](C)O)[C@@H](C)CC)C(=O)N[C@@H](CCCCN)C(=O)NCC(=O)N[C@@H](CCCCNC(=O)CC[C@H](NC(=O)CCCCCNC(=O)CC/C(C)=C/Cc1c(O)c2c(c(C)c1OC)COC2=O)C(=O)O)C(=O)O (H-HGEGTYTNDVTEYLEEEAAKEFIEWLIKGK([γGlu-Ahx-Mycophenolyl])-OH)
- EC50 [1]: 16.8 nM

Compound: CC[C@H](C)[C@H](NC(=O)[C@H](CC(C)C)NC(=O)[C@H](Cc1c[nH]c2ccccc12)NC(=O)[C@H](CCC(=O)O)NC(=O)[C@@H](NC(=O)[C@H](Cc1ccccc1)NC(=O)[C@H](CCC(=O)O)NC(=O)[C@H](CCCCNC(=O)CC[C@H](NC(=O)CCCCCNC(=O)CC/C(C)=C/Cc1c(O)c2c(c(C)c1OC)COC2=O)C(=O)O)NC(=O)[C@H](C)NC(=O)[C@H](C)NC(=O)[C@H](CCC(=O)O)NC(=O)[C@H](CCC(=O)O)NC(=O)[C@H](CCC(=O)O)NC(=O)[C@H](CC(C)C)NC(=O)[C@H](Cc1ccc(O)cc1)NC(=O)[C@H](CCC(=O)O)NC(=O)[C@@H](NC(=O)[C@@H](NC(=O)[C@H](CC(=O)O)NC(=O)[C@H](CC(N)=O)NC(=O)[C@@H](NC(=O)[C@H](Cc1ccc(O)cc1)NC(=O)[C@@H](NC(=O)CNC(=O)[C@H](CCC(=O)O)NC(=O)CNC(=O)[C@@H](N)Cc1cnc[nH]1)[C@@H](C)O)[C@@H](C)O)C(C)C)[C@@H](C)O)[C@@H](C)CC)C(=O)N[C@@H](CCCCN)C(=O)NCC(=O)N[C@@H](CCCCN)C(=O)N1CCC[C@H]1C(=O)N[C@@H](CO)C(=O)N[C@@H](CO)C(=O)NCC(=O)N[C@@H](C)C(=O)N1CCC[C@H]1C(=O)N1CCC[C@H]1C(=O)N1CCC[C@H]1C(=O)N[C@@H](CO)C(=O)O (H-HGEGTYTNDVTEYLEEEAAK([γGlu-Ahx-Mycophenolyl])EFIEWLIKGKPSSGAPPPS-OH)
- EC50 [1]: 4.1 nM
- Activity [2]: Active
- fraction unbound at 1 h [3]: 0.351
- Activity [4]: Active
- half-life [5]: 19.3 h

Compound: CC[C@H](C)[C@H](NC(=O)[C@H](CC(C)C)NC(=O)[C@H](Cc1c[nH]c2ccccc12)NC(=O)[C@H](CCC(=O)O)NC(=O)[C@@H](NC(=O)[C@H](Cc1ccccc1)NC(=O)[C@H](CCC(=O)O)NC(=O)[C@H](CCCCN)NC(=O)[C@H](C)NC(=O)[C@H](C)NC(=O)[C@H](CCC(=O)O)NC(=O)[C@H](CCC(=O)O)NC(=O)[C@H](CCC(=O)O)NC(=O)[C@H](CC(C)C)NC(=O)[C@H](Cc1ccc(O)cc1)NC(=O)[C@H](CCC(=O)O)NC(=O)[C@@H](NC(=O)[C@@H](NC(=O)[C@H](CC(=O)O)NC(=O)[C@H](CC(N)=O)NC(=O)[C@@H](NC(=O)[C@H](Cc1ccc(O)cc1)NC(=O)[C@@H](NC(=O)CNC(=O)[C@H](CCC(=O)O)NC(=O)CNC(=O)[C@@H](N)Cc1cnc[nH]1)[C@@H](C)O)[C@@H](C)O)C(C)C)[C@@H](C)O)[C@@H](C)CC)C(=O)N[C@@H](CCCCNC(=O)CC[C@H](NC(=O)CCCCCNC(=O)CC/C(C)=C/Cc1c(O)c2c(c(C)c1OC)COC2=O)C(=O)O)C(=O)NCC(=O)N[C@@H](CCCCN)C(=O)O (H-HGEGTYTNDVTEYLEEEAAKEFIEWLIK([γGlu-Ahx-Mycophenolyl])GK-OH)
- EC50 [1]: 11.8 nM
